Reference: ChEMBL document CHEMBL1144498, “A two stage click-based library of protein tyrosine phosphatase inhibitors” (Bioorg Med Chem, 2007)

Tests used:
Yersinia pestis [1] = experiment: Inhibition of Yersinia pestis protein tyrosine phosphatase at 100 uM
Method in brief: (§1)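 Single-concentration percent inhibition screen with p-NPP substrate, 2.9 mM for Yersinia PTP and 2.0 mM for PTP1B. Buffer was 50 mM 3,3-dimethylglutarate pH 7.0 with 1 mM EDTA, 50 mM NaCl and 10% DMSO, at room temperature. Initial hydrolysis rates were read at 405 nm from 10 to 130 s.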

[2] = Inhibition of Yersinia pestis protein tyrosine phosphatase CD45
Method in brief: (§2)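 p-NPP hydrolysis at room temperature in 50 mM 3,3-dimethylglutarate pH 7.0, 1 mM EDTA, 50 mM NaCl, 10% DMSO. Substrate was held at Km: Yersinia PTP 2.9, PTP1B 2.0, TCPTP 2.1, CD45 7.0 mM. Initial rates came from absorbance at 405 nm, 10–130 s after mixing. IC50 was obtained by Dixon analysis.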

[3] = Inhibition of Yersinia pestis Protein tyrosine phosphatase TC; method in brief: as §2
Yersinia pestis [4] = experiment: Inhibition of Yersinia pestis protein tyrosine phosphatase at 10 uM; method in brief: as §1
[5] = Inhibition of Yersinia pestis protein tyrosine phosphatase; method in brief: as §2
[6] = Inhibition of Yersinia pestis protein tyrosine phosphatase 1B; method in brief: as §2

| Structure (SMILES) | inhibition (Yersinia pestis [1]) [%] | IC50 [2] [µM] | IC50 [3] [µM] | inhibition (Yersinia pestis [4]) [%] | IC50 [5] [µM] | IC50 [6] [µM] |
| --- | --- | --- | --- | --- | --- | --- |
| C#CC(=O)N[C@H](CO)Cc1c[nH]c2ccccc12 | > 60 | – | – | – | – | – |
| COc1ccc2cc(-c3cn(C[C@H](Cc4c[nH]c5ccccc45)NC(=O)c4cn(-c5ccc(C(=O)C(=O)O)cc5)nn4)nn3)ccc2c1 | – | 16.8 | 2.6 | > 60 | 2.1 | 5.7 |
| O=C(O)C(=O)c1ccc(-n2cc(-c3ccc(-c4ccccc4)cc3)nn2)cc1 | – | – | – | – | 45 | 84 |
| O=C(O)C(=O)c1ccc(-n2cc(C(=O)N[C@@H](Cc3c[nH]c4ccccc34)Cn3cc(-c4ccc(-c5cn(C[C@H](Cc6c[nH]c7ccccc67)NC(=O)c6cn(-c7ccc(C(=O)C(=O)O)cc7)nn6)nn5)cc4)nn3)nn2)cc1 | – | 8.4 | 0.71 | > 60 | 0.55 | 2.1 |
| O=C(O)C(=O)c1ccc(-n2cc(-c3cccc(-c4cn(-c5ccc(C(=O)C(=O)O)cc5)nn4)c3)nn2)cc1 | – | – | – | – | 25 | 77 |
| C#Cc1cccc(C#C)c1 | > 60 | – | – | – | – | – |
| O=C(O)C(=O)c1ccc(-n2cc(C(=O)N[C@@H](Cc3c[nH]c4ccccc34)Cn3cc(-c4cccc(-c5cn(C[C@H](Cc6c[nH]c7ccccc67)NC(=O)c6cn(-c7ccc(C(=O)C(=O)O)cc7)nn6)nn5)c4)nn3)nn2)cc1 | – | 8.5 | 1.8 | > 60 | 1.3 | 4.1 |
| C#Cc1ccc(-c2ccccc2)cc1 | > 60 | – | – | – | – | – |
| Cc1ccc(S(=O)(=O)c2cn(C[C@H](Cc3c[nH]c4ccccc34)NC(=O)c3cn(-c4ccc(C(=O)C(=O)O)cc4)nn3)nn2)cc1 | – | 15.8 | 2.6 | > 60 | 2.1 | 7.4 |
| C#Cc1ccc(C#C)cc1 | > 60 | – | – | – | – | – |
| O=C(O)C(=O)c1ccc(-n2cc(C(=O)N[C@H](CO)Cc3c[nH]c4ccccc34)nn2)cc1 | – | – | – | – | 58 | 500 |
